# About 1,100 (0.33%) of roughly 330,000 compounds were called active. The entries come from a sample that favours actives as a whole. A number with no mark means an inactive call.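 How the source made its calls: active means mean inhibition over replicate wells above about 20% (limit read from the data); inactive means the rest.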
# Target: Ubiquitin carboxyl-terminal hydrolase isozyme L5 (Homo sapiens) (UniProt Q9Y5K5)
# Assay: inhibitors of human UCH37 deubiquitinase, primary screen, biochemical, Ub-AMC cleavage, fluorescence (AID 588478);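 further: 0% = compound-free wells with enzyme and 100% = wells lacking proteasome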
# Conditions: purified proteasome/UCH37, Ub-AMC cleavage fluorescence; active compounds read high; concentration not given here
# Method in brief: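 Schedule: 30 min plus 25 min, room temperature / Material: human UCH37 within purified proteasomes / Technique: AMC fluorescence intensity at 355/460 nm / Buffer or medium: pH 7.4 Tris-HCl (50 mM) with ovalbumin, ATP-MgCl2, DTT / Controls: wells without proteasome as full block, compound-free enzyme plus substrate as uninhibited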
# Sequence of Ubiquitin carboxyl-terminal hydrolase isozyme L5 (Homo sapiens) (Q9Y5K5 whole entry, looked up): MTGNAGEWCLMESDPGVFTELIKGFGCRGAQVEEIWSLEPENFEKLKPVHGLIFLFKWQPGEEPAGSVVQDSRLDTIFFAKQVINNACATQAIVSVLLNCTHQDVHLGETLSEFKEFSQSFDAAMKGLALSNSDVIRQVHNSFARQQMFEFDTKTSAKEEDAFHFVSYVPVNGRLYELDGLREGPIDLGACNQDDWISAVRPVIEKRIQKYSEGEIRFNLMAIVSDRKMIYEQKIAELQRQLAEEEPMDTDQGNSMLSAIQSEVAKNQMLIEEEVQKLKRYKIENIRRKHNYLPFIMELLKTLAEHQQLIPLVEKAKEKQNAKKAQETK
row,SMILES,inhibition
1,CN1CCN(N=Cc2c[nH]c3ccccc23)CC1,3.94%
2,Cc1ccccc1/C=C\c1nc(O)c([N+](=O)[O-])c(=O)[nH]1,11.3%
3,CNC(=O)Nc1ccc(C(=O)NN=CC23CC[C@@H](O)CC2(O)CC[C@@H]2[C@@H]3CCC3(C)C(C4=CC(=O)OC4)CCC23O)cc1 (stereo not given in full),3.8%
4,Brc1ccc2[nH]cc(C=NN3CCCCC3)c2c1,1.15%
5,CCC(C)n1c(O)c(/C=N/Nc2nc3c(c(=O)n(C)c(=O)n3C)n2C)c(=O)[nH]c1=S (stereo not given),21.4% (active)
6,Oc1ccc(C=NNP(=S)(c2ccccc2)c2ccccc2)cc1O,2.56%
7,COc1cccc(N2C(=O)NC(=O)/C(=C\c3ccc([N+](=O)[O-])s3)C2=O)c1,11.5%
8,COc1cc(C(=O)NC2CCN(Cc3ccccc3)CC2)cc(Cl)c1OC(C)C,4.45%
9,O=C(CN1CCN(S(=O)(=O)c2cccc(Cl)c2)CC1)N1CCCCC1,5.51%
10,COC(=O)[C@H](Cc1ccccc1)NC(=O)Nc1ccc(S(N)(=O)=O)cc1,2.98%
11,CCCCCCCCCCCCn1ccc(=N)cc1,29.5% (active)
12,COc1cccc(C(=O)N2C[C@H]3C[C@@H](C2)c2cccc(=O)n2C3)c1,2.34%
13,COc1ccc(C=NN=C(N)N[N+](=O)[O-])c(OC)c1,18.6%
14,CC1=CC(=Cc2sc3ccccc3[n+]2C)C=C(C)O1,20.3% (active)
15,O=C1NC(=O)N(c2ccccc2)C(=O)/C1=C/c1ccc([N+](=O)[O-])s1,5.15%
16,COc1ccc(N2C(=O)/C(=C/c3ccco3)C(=O)NC2=S)cc1,31.7% (active)
17,C#C[C@]1(O)CCC2C3CCC4=CC(=NOCC(=O)NC(C)C(=O)NC(CCSC)C(=O)O)CC[C@]4(C)C3CC[C@@]21C (stereo not given in full),-1.31%
18,C=CCN1CC[C@]23c4c5ccc(O)c4O[C@H]2C(=NNC(=O)c2ccccc2)CC[C@@]3(O)[C@H]1C5,4.43%
19,Nc1nonc1C(=O)NN=Cc1ccc([N+](=O)[O-])o1,13.2%
20,CC12CCC3C(CCC4CC(=NO)CCC43C)C1CCC2O (stereo not given),2.36%

# — PubChem BioAssay AID588478 (ICCB-Longwood Screening Facility, Harvard Medical School, 2011)
